Columns and labels:
[1] = DPPH radical scavenging activity assessed as ratio of IC50 for trolox to IC50 for test compound; assay type: functional
In short: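 TEAC is the ratio of Trolox IC50 to sample IC50. Both come from the same HPLC DPPH scavenging assay: 250 μM final DPPH, 20 min in the dark at room temperature, reversed-phase HPLC with diode-array detection. Each IC50 is derived by linear regression from at least five concentrations in triplicate.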

[2] = system: Radical scavenging activity; assay: Antioxidant activity assessed as DPPH radical scavenging activity by HPLC; assay type: functional
In short: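 In the HPLC DPPH assay, test material in methanol or DMSO is mixed 1:1 with methanolic DPPH (final 250 μM) and held in the dark for 20 min at room temperature, then filtered and run on reversed-phase HPLC with diode-array detection. IC50 is obtained by linear regression over at least five concentrations, each in triplicate.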

| Compound | Ratio IC50 [1] | IC50 [2] [µM] |
| --- | --- | --- |
| CC(C)(Sc1cc(C(C)(C)C)c(O)c(C(C)(C)C)c1)Sc1cc(C(C)(C)C)c(O)c(C(C)(C)C)c1 [PROBUCOL] | 1.29 | 52.7 |
| Cc1c(C)c2c(c(C)c1O)CC[C@@](C)(CCC[C@H](C)CCC[C@H](C)CCCC(C)C)O2 [ALPHA-TOCOPHEROL] | 1.07 | 63.6 |
| Cc1c(C)c2c(c(C)c1O)CCC(C)(C(=O)O)O2 (stereo unspecified) [TROLOX] | 1 | 67.8 |
